In ChEMBL document CHEMBL1250553, “Synthesis, cytotoxicity and liposome preparation of 28-acetylenic betulin derivatives” (Bioorg Med Chem, 2010):
The source made the active and inactive calls. No cut-off for these calls is given here.

Tests used:
Type in all cases: functional, cell-based
A-431 [1] = test: Cytotoxicity against human A431 cells at 30 uM after 96 hrs by sulforhodamine B assay
Procedure, shortened: (§1)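 Growth inhibition at the highest tested concentration, 30 µM, after 96 h exposure in 96-well plates. Read by SRB staining as % viable cells relative to untreated controls, from at least three independent experiments.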

A253 = test: Cytotoxicity against human A253 cells at 30 uM after 96 hrs by sulforhodamine B assay; procedure, shortened: as §1
A549 [2] = test: Cytotoxicity against human A549 cells at 30 uM after 96 hrs by sulforhodamine B assay; procedure, shortened: as §1
SW480 [3] = test: Cytotoxicity against human SW480 cells at 30 uM after 96 hrs by sulforhodamine B assay; procedure, shortened: as §1
HCT-116 [4] = test: Cytotoxicity against human HCT116 cells at 30 uM after 96 hrs by sulforhodamine B assay; procedure, shortened: as §1
DLD-1 [5] = test: Cytotoxicity against human DLD1 cells at 30 uM after 96 hrs by sulforhodamine B assay; procedure, shortened: as §1
MCF7 [6] = test: Cytotoxicity against human MCF7 cells at 30 uM after 96 hrs by sulforhodamine B assay; procedure, shortened: as §1
8505C [7] = test: Cytotoxicity against human 8505C cells at 30 uM after 96 hrs by sulforhodamine B assay; procedure, shortened: as §1
HT-29 [8] = test: Cytotoxicity against human HT-29 cells at 30 uM after 96 hrs by sulforhodamine B assay; procedure, shortened: as §1
A2780 [9] = test: Cytotoxicity against human A2780 cells at 30 uM after 96 hrs by sulforhodamine B assay; procedure, shortened: as §1
FaDu [10] = test: Cytotoxicity against human FADU cells at 30 uM after 96 hrs by sulforhodamine B assay; procedure, shortened: as §1
HCT-8 [11] = test: Cytotoxicity against human HCT8 cells at 30 uM after 96 hrs by sulforhodamine B assay; procedure, shortened: as §1
SW-1736 [12] = test: Cytotoxicity against human SW1736 cells at 30 uM after 96 hrs by sulforhodamine B assay; procedure, shortened: as §1
Homo sapiens = species: Homo sapiens; test: Cytotoxicity against human liposarcoma cells at 30 uM after 96 hrs by sulforhodamine B assay; procedure, shortened: as §1
518A2 = test: Cytotoxicity against human 518A2 cells at 30 uM after 96 hrs by sulforhodamine B assay; procedure, shortened: as §1
[13] = Cytotoxicity against human liposarcoma cells after 96 hrs by sulforhodamine B assay
Procedure, shortened: (§2)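 Human tumour cell lines in 96-well plates, exposed to test compounds for 96 h, then read by colorimetric sulforhodamine B staining. Viable cells are expressed as % of untreated controls. IC50 is taken from dose–response curves, top concentration 30 µM, as the mean of at least three independent experiments (variation generally 10%). Compounds are given as DMSO solutions or as an aqueous liposomal formulation.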

HCT-8 [14] = test: Cytotoxicity against human HCT8 cells after 96 hrs by sulforhodamine B assay; conditions: HCT-8, 96 h; procedure, shortened: as §2
A549 [15] = test: Cytotoxicity against human A549 cells after 96 hrs by sulforhodamine B assay; conditions: A549, 96 h; procedure, shortened: as §2
FaDu [16] = test: Cytotoxicity against human FADU cells after 96 hrs by sulforhodamine B assay; procedure, shortened: as §2
MCF7 [17] = test: Cytotoxicity against human MCF7 cells after 96 hrs by sulforhodamine B assay; conditions: MCF7, 96 h; procedure, shortened: as §2
8505C [18] = test: Cytotoxicity against human 8505C cells after 96 hrs by sulforhodamine B assay; procedure, shortened: as §2
SW-1736 [19] = test: Cytotoxicity against human SW1736 cells after 96 hrs by sulforhodamine B assay; conditions: SW-1736, 96 h; procedure, shortened: as §2
[20] = Cytotoxicity against human A253 cells after 96 hrs by sulforhodamine B assay; conditions: A253, 96 h; procedure, shortened: as §2
HCT-116 [21] = test: Cytotoxicity against human HCT116 cells after 96 hrs by sulforhodamine B assay; conditions: HCT-116, 96 h; procedure, shortened: as §2
SW480 [22] = test: Cytotoxicity against human SW480 cells after 96 hrs by sulforhodamine B assay; conditions: SW480, 96 h; procedure, shortened: as §2
A2780 [23] = test: Cytotoxicity against human A2780 cells after 96 hrs by sulforhodamine B assay; conditions: A2780, 96 h; procedure, shortened: as §2
A-431 [24] = test: Cytotoxicity against human A431 cells after 96 hrs by sulforhodamine B assay; conditions: A-431, 96 h; procedure, shortened: as §2
[25] = Cytotoxicity against human 518A2 cells after 96 hrs by sulforhodamine B assay; conditions: 518A2, 96 h; procedure, shortened: as §2
HT-29 [26] = test: Cytotoxicity against human HT-29 cells after 96 hrs by sulforhodamine B assay; conditions: HT-29, 96 h; procedure, shortened: as §2
DLD-1 [27] = test: Cytotoxicity against human DLD1 cells after 96 hrs by sulforhodamine B assay; conditions: DLD-1, 96 h; procedure, shortened: as §2

| SMILES | inhibition (DLD-1 [5]) | IC50 [13] [µM] | IC50 (HCT-8 [14]) [µM] | IC50 (A549 [15]) [µM] | IC50 (FaDu [16]) [µM] | IC50 (MCF7 [17]) [µM] | IC50 (8505C [18]) [µM] | IC50 (SW-1736 [19]) [µM] | IC50 [20] [µM] | IC50 (HCT-116 [21]) [µM] | IC50 (SW480 [22]) [µM] | IC50 (A2780 [23]) [µM] | IC50 (A-431 [24]) [µM] | IC50 [25] [µM] | IC50 (HT-29 [26]) [µM] | IC50 (DLD-1 [27]) [µM] | also measured |
| --- | --- | --- | --- | --- | --- | --- | --- | --- | --- | --- | --- | --- | --- | --- | --- | --- | --- |
| C=C(C)[C@@H]1CC[C@]2(C(=O)C#CC(=O)OC)CC[C@]3(C)[C@H](CC[C@@H]4[C@@]5(C)CC[C@H](OC(C)=O)C(C)(C)[C@@H]5CC[C@]43C)[C@@H]12 | inactive | – | – | – | – | – | – | – | – | – | – | – | – | – | – | – | inhibition (A-431 [1]): inactive; inhibition (A253): inactive; inhibition (A549 [2]): inactive; inhibition (SW480 [3]): inactive; inhibition (HCT-116 [4]): inactive; inhibition (MCF7 [6]): inactive; inhibition (8505C [7]): inactive; inhibition (HT-29 [8]): inactive; inhibition (A2780 [9]): inactive; inhibition (FaDu [10]): inactive; inhibition (HCT-8 [11]): inactive; inhibition (SW-1736 [12]): inactive; inhibition (Homo sapiens): inactive; inhibition (518A2): inactive |
| C=C(C)[C@@H]1CC[C@]2([C@H](O)c3cnn(C)c3C(=O)OC)CC[C@]3(C)[C@H](CC[C@@H]4[C@@]5(C)CC[C@H](OC(C)=O)C(C)(C)[C@@H]5CC[C@]43C)[C@@H]12 | inactive | 14.1 | 13.4 | 24.5 | 17.6 | 12.3 | 10.8 | 22.8 | 16 | 20.4 | 7 | 12.7 | 12.4 | – | – | – | inhibition (HT-29 [8]): inactive; inhibition (518A2): inactive |
| C=C(C)[C@@H]1CC[C@]2([C@H](O)C3=C(C(=O)OC)C(C(=O)OCC)N=N3)CC[C@]3(C)[C@H](CC[C@@H]4[C@@]5(C)CC[C@H](OC(C)=O)C(C)(C)[C@@H]5CC[C@]43C)[C@@H]12 (some centres not stated) | inactive | 19.9 | 10 | 14.8 | 9.9 | 8 | 8.9 | 16.4 | 12.5 | 9.8 | 7.7 | 9.1 | 7.6 | 21.5 | 12 | – | – |
| C=C(C)[C@@H]1CC[C@]2([C@@H]3OC(=O)C=C3N3CCCC3)CC[C@]3(C)[C@H](CC[C@@H]4[C@@]5(C)CC[C@H](OC(C)=O)C(C)(C)[C@@H]5CC[C@]43C)[C@@H]12 | – | 6 | 0.5 | 7.8 | 6.3 | 3.7 | 5.3 | 4.1 | 4.6 | 2.1 | 5.7 | 2.2 | 2.1 | 4.7 | 3.9 | 5.4 | – |
| C=C(C)[C@@H]1CC[C@]2(C(=O)O)CC[C@]3(C)[C@H](CC[C@@H]4[C@@]5(C)CC[C@H](O)C(C)(C)[C@@H]5CC[C@]43C)[C@@H]12 [BETULINIC ACID] | – | 9.7 | – | – | – | – | – | – | – | – | – | 11 | – | – | – | – | – |
| C=C(C)[C@@H]1CC[C@]2([C@H](O)/C=C\CO)CC[C@]3(C)[C@H](CC[C@@H]4[C@@]5(C)CC[C@H](OC(C)=O)C(C)(C)[C@@H]5CC[C@]43C)[C@@H]12 | – | 18.5 | 10.1 | 12.8 | 10.7 | 19.4 | 17.8 | 9 | 14.8 | 10.5 | 17.9 | 12.6 | 12.4 | 20.4 | 15.9 | 12.3 | – |
| C=C(C)[C@@H]1CC[C@]2([C@@H]3OC(=O)C=C3NC3CC3)CC[C@]3(C)[C@H](CC[C@@H]4[C@@]5(C)CC[C@H](OC(C)=O)C(C)(C)[C@@H]5CC[C@]43C)[C@@H]12 | – | 5.8 | 1.9 | 6.6 | 6 | 4 | 6 | 3.9 | 4.2 | 3.2 | 8 | 2.5 | 2.9 | 6.2 | 5.1 | 4.7 | – |
| C=C(C)[C@@H]1CC[C@]2([C@H](O)C#CCO)CC[C@]3(C)[C@H](CC[C@@H]4[C@@]5(C)CC[C@H](OC(C)=O)C(C)(C)[C@@H]5CC[C@]43C)[C@@H]12 | inactive | 11.4 | 11.6 | 11.9 | 11.2 | 9.9 | 8.4 | 11.5 | 10.3 | 11.3 | 6.9 | 10.4 | 10.5 | 11.9 | 11.6 | – | – |
| C=C(C)[C@@H]1CC[C@]2([C@H](O)c3nn[nH]c3C(=O)OC)CC[C@]3(C)[C@H](CC[C@@H]4[C@@]5(C)CC[C@H](OC(C)=O)C(C)(C)[C@@H]5CC[C@]43C)[C@@H]12 | – | 18.2 | 13.9 | 17.3 | 15.1 | 14.8 | 15.4 | 11.8 | 10.3 | 15.6 | 14.7 | 13.4 | 16.6 | 14.8 | 18.2 | 15.5 | – |
| C=C(C)[C@@H]1CC[C@]2([C@H](O)c3c(C(=O)OCC)n[nH]c3C(=O)OC)CC[C@]3(C)[C@H](CC[C@@H]4[C@@]5(C)CC[C@H](OC(C)=O)C(C)(C)[C@@H]5CC[C@]43C)[C@@H]12 | inactive | 14 | 13.4 | 18.2 | 13.9 | 11.3 | 12 | 19.2 | 13.2 | 14 | 11.4 | 13.2 | 11.7 | 16.4 | 17 | – | – |
